Screening data from PubChem.
This is a sample that favours compounds with a hit; in the whole collection about 2.3% have one here.
PAX8 inh HTS: PAX8 transcriptional activity inhibition | RMG-I TPO-luciferase reporter, SteadyGlo, 24 h | inhibition, % at 12.6 µM | 360,000 tested, 1.2% active | AID 652154;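 active = mean replicate inhibition at least 60% with every replicate also reaching 60%; inconclusive = only one of the two criteria is met; inactive = mean below 60% and not all replicates reaching 60%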;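 also: luciferase light reporting Pax8 driven TPO promoter activity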
FN deposit inh: fibronectin deposition inhibition; AH1F fibroblasts, Alexa488-fibronectin deposition fluorescence, overnight; inhibition, % at 12.6 µM; 350,000 tested, 0.086% active; AID 743247;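 active = mean inhibition across replicates of 30% or more, regardless of how many single replicates reach that level; inconclusive = mean under 30% yet at least half of replicates reach 30%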
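Schedule: 1 h cell adhesion before compound, then overnight fibronectin incubation; test system: AH1F fibroblast monolayer depositing Alexa488-labelled fibronectin into matrix; quantity: 10000 AH1F cells per well; probe or stimulus: fluorescent fibronectin at 24 nM final; signal: fluorescence, ex 485 nm, em 525 nm; evaluation: percent inhibition as loss of matrix-bound fibronectin fluorescence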
PGC1a acetyl inh: lowers PGC1a acetylation signal in U2OS cells; AlphaScreen anti-acetyl-lysine; with virally co-expressed GCN5 acetyltransferase; inhibition, % at 15.6 µM; 350,000 tested, 0.17% active;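 active = every replicate shows inhibition of at least 40%; inconclusive = mean inhibition at least 40% but some replicate below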
CFTR F508del cor: correctors of CFTR F508del function in bronchial epithelial cells; CFBE cells, YFP halide quenching; stimulated with forskolin plus potentiator P3; % fluorescence drop versus neutral controls; activity (quench increase), % at 7.58 µM; 350,000 tested, 0.36% active; AID 720511;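 active = mean added fluorescence quench of at least 8% versus neutral control, with both replicates also reaching 8%; inconclusive = only one of the mean or replicate conditions met; inactive = mean below 8% and not both replicates reaching 8%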;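 also: cells transiently co-express mutant CFTR-F508del with the halide-sensitive YFP; corrector assay measuring rescue of mutant channel to the surface after 24 h compound exposure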
EWS-Fli block: EWS/Fli transcriptional activity inhibition. AID 651661. A673 NR0B1-luciferase reporter, viability-normalised. inhibition, % at 12.6 µM. 350,000 tested, 0.67% active;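 active = mean inhibition of at least 50% after viability correction, with every replicate also passing that limit; inconclusive = mean reaches 50% but only one of two replicates passes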;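 also: firefly luciferase signal divided by Alamar Blue viability fluorescence both relative to DMSO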
HIV Env fusion: blocks HIV Env-driven cell-cell fusion | HeLa-JRFL Env/CEM21 cell fusion, luciferase | AID 651610 | inhibition, % at 12.3 µM | 360,000 tested, 1.1% active;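 active = mean replicate inhibition score of at least 50 and every replicate individually at or above 50; inconclusive = only one of the two criteria met; inactive = mean below 50 and not all replicates reaching 50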
A number is an active result; 0 = inactive; ? = inconclusive; - = not tested or not shown; [ ] = another dose, or the depositor's remark.

SMILES	PAX8 inh HTS	FN deposit inh	PGC1a acetyl inh	CFTR F508del cor	EWS-Fli block	HIV Env fusion
C[C@H]1CN([C@@H](C)CO)C(=O)c2ccccc2-c2ccccc2CO[C@H]1CN(C)Cc1cccc(F)c1	0	0	0	0	0	62.1[16.7 µM]
CC(=O)Nc1ccc(C(=O)CSc2cc(C)c3cccc(C)c3n2)cc1	122.7	0	0	0	0	-
CCN(CC)CCC(=O)Nc1cccc2c1C(=O)c1ccccc1C2=O	0	0	0	23.9	0	0
COc1ccc(-c2sc3cc(OC)c(OC)cc3c2C#CCCO)cc1	0	0	-	0	0	0
CC(=O)N(C)C[C@@H]1Oc2cc(-c3ccncc3)ccc2S(=O)(=O)N([C@H](C)CO)C[C@@H]1C	-	0	0	0	0	0
COc1ccc(NC(=O)[C@H](Cc2c[nH]c3ccccc23)NC(=O)[C@@H]2Cc3ccccc3CN2)cc1	-	-	63.5	0	0	-
Cc1noc(C)c1NC(=O)Nc1ccc2c(c1)CC(=O)N([C@@H](C)CO)C[C@H](C)[C@@H](CN(C)S(=O)(=O)c1cn(C)cn1)O2	0	0	0	0	0	0
COc1ccc(Cl)cc1NC(=O)CN(C)CC(=O)N1CC(=O)Nc2ccccc21	0	0	0	0	0	-
CC(=NNC(=S)N1CCCC1)c1ccccn1	0	0	0	0	0	0
Cc1ccc(C(=O)CCS(=O)(=O)c2ccc(F)cc2)cc1	0	0	-	0	-	0
COc1ccccc1CNC(=O)C[C@H]1C[C@H]2c3cc(NC(=O)Cc4ccncc4)ccc3O[C@H]2[C@H](CO)O1	0	-	0	0	0	0
CC(C)(C)NC(=O)C1C(c2ccc(C(F)(F)F)cc2)=Nc2ccccc2N1C(=O)c1cccc(C(F)(F)F)c1 (stereo not drawn)	0	0	-	0	0	66.7
CC1(C)CC(=O)C=C(N2CCNCC2)C1	0	0	0	-	-	0
COc1ccc2c3c(n(C)c2c1)[C@@H](CO)N(C(=O)c1ccncc1)CC31CCN(S(C)(=O)=O)CC1	0	-	0	0	0	-
CCOc1ccc(CCNC(=O)CSc2nn(-c3ccc(C)c(Cl)c3)c(=S)s2)cc1OCC	81.5	0	0	0	0	-
COc1ccc(NC(=O)C(CC(=O)O)Cc2ccccc2)cc1 (stereo not drawn)	0	-	-	-	-	0
C[C@H]1CCCCO[C@@H](CN(C)S(=O)(=O)c2ccc(Cl)cc2)[C@@H](C)CN([C@@H](C)CO)C(=O)c2cc(N(C)C)ccc2O1	69.9	-	0	0	0	0
COc1ccc(S(=O)(=O)N2CCN(CCOc3ccccc3Cl)CC2)cc1OC	0	0	0	17.5	0	-
CC(C)C#Cc1cnc2c(c1)C(=O)N([C@@H](C)CO)C[C@H](C)[C@@H](CN(C)Cc1ccc3c(c1)OCO3)O2	0	-	0	-	0	0
CN(Cc1ccc(OC(F)F)cc1)C(=O)c1ccccc1Sc1ccccc1C#N	0	-	-	0	0	56.0
COc1cccc(C(=O)Nc2ccc3c(c2)OC[C@@H](C)N(CC2CC2)C[C@@H](C)[C@H](OC)CN(C)C3=O)c1	-	0	0	0	0	-
CCCNC(=O)N1C[C@H](O)COC[C@H]2O[C@H](CC(=O)NCc3ccc(Cl)c(Cl)c3)CC[C@@H]21	0	0	0	0	0	0
O=C(C[C@H]1CC[C@H](NC(=O)Nc2cccc(F)c2)[C@H](CO)O1)NCC1CC1	0	0	0	0	0	0
COc1ccc(Nc2nc(-c3sc(C)nc3C)cs2)c(OC)c1	0	0	0	15.7	0	0
O=C1N[C@@H](c2ccccc2)COCc2cn(nn2)CC[C@@H]1Cc1ccc(-c2ccccc2)cc1	-	0	-	-	-	-
SMILES	PAX8 inh HTS	FN deposit inh	PGC1a acetyl inh	CFTR F508del cor	EWS-Fli block	HIV Env fusion
COc1ccc(C)c2sc(N(CCCN(C)C)C(=O)c3ccc(S(=O)(=O)N4CCc5ccccc5C4)cc3)nc12	?	0	0	0	58.2	91.9
COc1ccc(CN(C)C[C@H]2OCCCC[C@H](C)Oc3ccc(NC(=O)Nc4ccc(C(F)(F)F)cc4)cc3C(=O)N([C@H](C)CO)C[C@H]2C)cc1	102.0	-	0	8.7	?	0
C[C@@H]1CCCCO[C@H](CN(C)Cc2ccc(Cl)c(Cl)c2)[C@@H](C)CN([C@H](C)CO)C(=O)c2cc(NS(=O)(=O)c3ccc(F)cc3)ccc2O1	0	0	0	0	0	0
O=C(c1cnccn1)N1CC(=O)N2[C@H](CO)[C@H](c3ccc(C#CCc4ccccc4)cc3)[C@H]2C1	0	-	0	0	0	-
COc1ccc(C#Cc2ccc3c(c2)[C@]2(C(=O)N3)[C@H](c3ccc(O)cc3)N3[C@H](c4ccccc4)[C@H](c4ccccc4)OC(=O)[C@H]3[C@@H]2C(=O)N2CCCCCCC2)cc1	0	-	0	0	0	0
COc1ccc(CCN2C(=O)C=CC2=O)cc1OC	95.4	0	0	0	0	0
CC(=NNc1nc2ccccc2o1)c1ncccn1	74.1	0	0	0	0	0
NC(=S)n1[nH]c(-c2ccc([N+](=O)[O-])cc2)c(N=Nc2cccc(Cl)c2)c1=O	0	0	0	0	0	57.1
COc1ccc(-c2c(C)c3ccc(O)cc3oc2=O)cc1OC	0	0	0	0	-	0
C[C@@H]1CCCCO[C@H](CN(C)Cc2ccc(Cl)c(Cl)c2)[C@@H](C)CN([C@H](C)CO)C(=O)c2cc(NC(=O)Nc3ccc(F)cc3)ccc2O1	0	-	0	0	0	0
CC(NC(=O)Cc1cccs1)C(c1cccs1)N1CCN(c2ccccc2)CC1 (stereo not drawn)	-	-	0	-	-	-
COc1ccc(NC(=O)Nc2ccc3c(c2)C(=O)N([C@@H](C)CO)C[C@H](C)[C@@H](CN(C)C(=O)Cc2ccccc2)OCCCC[C@H](C)O3)cc1	0	-	0	0	0	0
O=C(Nc1ccccc1N1CCOCC1)C1(c2ccc(Cl)cc2)CCC1	0	0	41	0	0	0
COc1ccc(-n2cc(-c3ccc(C)cc3)[n+]3c2SCC3)cc1	79.4	-	-	-	-	117.6
Cc1ccc(C(O)P(=O)(OC2CCCCC2)OC2CCCCC2)cc1 (stereo not drawn)	-	0	0	-	-	0
COc1cc2c(cc1OC)C(=O)N1[C@H]3c4cc(C)ccc4OC[C@@H]3[C@H](c3ccccc3)[C@]1(C)C(=O)N2	0	0	0	0	58.3	0
Cc1noc(C)c1S(=O)(=O)Nc1ccc2c(c1)C(=O)N([C@@H](C)CO)C[C@@H](C)[C@@H](CN(C)C(=O)Nc1ccc(C(F)(F)F)cc1)OCCCC[C@H](C)O2	0	-	0	0	0	0
CC(C)c1cccc(-c2csc(C(O)c3ccco3)n2)c1 (stereo not drawn)	0	0	0	8.9	0	0
COc1ccc(C2N(S(=O)(=O)c3ccc(C)cc3)CCN2S(=O)(=O)c2ccc(C)cc2)cc1	-	0	-	-	-	104.8
COc1cc2c(cc1OC)C(=O)N1[C@H]3c4cc(Cl)ccc4OC[C@@H]3[C@H](c3ccccc3)[C@]1(C)C(=O)N2	0	0	0	0	56.3	99.1
